Measurements as given in ChEMBL document CHEMBL1121762, “2-(Isoxazolylethenyl)phenoxypropanolamines: a new class of beta-receptor antagonists with antihypertensive activity” (1981).

Assays:
Type in all cases: functional
[1] = tested on: Rattus norvegicus; test: Dose required for inhibition of isoproterenol-induced tachycardia in pithed rat after intravenous administration
Method in brief: (§1)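 Male Sprague-Dawley rats, 200-240 g, anesthetized with amobarbital 120 mg/kg ip, pithed and ventilated via tracheal cannula; groups of two to five. Isoproterenol 0.1 μg/kg iv given before and 5 min after iv compound; heart rate by rate meter. ED50 = dose halving tachycardia; 95% confidence limits; relative potency vs labetalol (=1.0).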

[2] = tested on: Rattus norvegicus; test: Relative potency required for antihypertensive activity in spontaneous hypertensive rats after oral administration
Method in brief: (§2)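 Male SH rats (Okamoto strain), 250-380 g, groups of four to eight, dosed orally. Systolic pressure by tail cuff at 35 °C ambient, before and 2 h after dosing. ED20 = dose lowering systolic pressure 20%, corrected for placebo controls; from log dose vs Δ% regression; relative potency vs labetalol (=1.0).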

[3] = tested on: Rattus norvegicus; test: Relative potency required for hypotensive activity in anesthetized rat
Method in brief: (§3)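 Male Sprague-Dawley rats, 230-280 g, anesthetized with urethane 1.78 g/kg ip; groups of two to five. Compound given iv. Mean carotid arterial pressure recorded by transducer. ED20 = dose lowering mean carotid pressure by 20%; 95% confidence limits; relative potency versus labetalol (=1.0).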

[4] = tested on: Rattus norvegicus; test: Dose required for antihypertensive activity in spontaneous hypertensive rats after oral administration; method in brief: as §2
[5] = tested on: Rattus norvegicus; test: Relative potency required for inhibition of isoproterenol-induced tachycardia in pithed rat after intravenous administration; method in brief: as §1
[6] = tested on: Rattus norvegicus; test: Dose required for hypotensive activity in anesthetized rat after intravenous administration; method in brief: as §3
[7] = tested on: Rattus norvegicus; test: Dose required for inhibition of L-phenylephrine-induced pressor response in pithed rats after intravenous administration
Method in brief: (§4)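 Pithed male Sprague-Dawley rats, 200-240 g, amobarbital 120 mg/kg ip, artificially ventilated; three to five per dose. l-Phenylephrine 1.47 μg/kg iv before and 5 min after iv compound; carotid pressure recorded. ED50 = dose halving phenylephrine pressor rise; 95% confidence limits; relative potency vs labetalol (=1.0).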

[8] = organism: Rattus norvegicus; test: Relative potency required for inhibition of L-phenylephrine-induced pressor response in pithed rats; method in brief: as §4
[9] = tested on: Rattus norvegicus; test: Dose of compound required for hypotensive activity in anesthetized rat; method in brief: as §3

| SMILES | ED50 [1] [mg/kg] | Relative potency [2] | Relative potency [3] | ED20 [4] [mg/kg] | Relative potency [5] | ED20 [6] [mg/kg] | ED50 [7] [mg/kg] | Relative potency [8] | ED20 [9] [mg/kg] |
| --- | --- | --- | --- | --- | --- | --- | --- | --- | --- |
| COc1ccc(CCC(C)(C)NCC(O)COc2ccccc2/C=C/c2cc(C)no2)cc1 (stereo not given) | ~0.215 | ~2.2 | ~5.2 | ~21.5 | ~0.7 | ~1 | – | – | – |
| Cc1cc(/C=C/c2ccccc2OCC(O)CNC(C)CCc2ccc(O)cc2)on1 (stereo not given) | 0.011 | ~1 | 10.6 | ~46.4 | 12.7 | 0.49 | – | – | – |
| Cc1noc(/C=C/c2ccccc2OCC(O)CNC(C)(C)C)c1[N+](=O)[O-] (stereo not given) | ~0.0681 | – | ~5.2 | > 21.5 | ~2.1 | ~1 | – | – | – |
| Cc1noc(/C=C/c2ccccc2OCC(O)CNC(C)(C)C)c1C (stereo not given) | ~0.0215 | – | ~7.6 | > 21.5 | ~6.5 | ~0.68 | – | – | – |
| Cc1cc(/C=C/c2ccccc2OCC(O)CNC(C)CCc2ccccc2)on1 (stereo not given) | ~0.0464 | ~1 | ~5.2 | ~46.4 | ~3 | ~1 | – | – | – |
| COc1ccc(CC(C)NCC(O)COc2ccccc2/C=C/c2cc(C)no2)cc1OC (stereo not given) | ~0.464 | – | ~2.4 | > 21.5 | ~3 | ~2.15 | – | – | – |
| Cc1cc(/C=C/c2ccccc2OCC(O)CNC(C)C)on1 (stereo not given) | 0.006 | – | 8 | > 21.5 | 23.3 | ~0.65 | – | – | – |
| Cc1noc(/C=C/c2ccccc2OCC(O)CNC(C)(C)C)c1Cl (stereo not given) | 0.014 | – | ~5.2 | > 21.5 | 10 | ~1 | – | – | – |
| Cc1cc(/C=C/c2ccccc2OCC(O)CNC(C)(C)CCc2ccc(O)cc2)on1 (stereo not given) | ~0.0215 | ~2.2 | ~5.2 | ~21.5 | ~6.5 | ~1 | – | – | – |
| Cc1cc(/C=C/c2ccccc2OCC(O)CNC2CC2)on1 (stereo not given) | 0.0091 | ~2.2 | ~3.5 | ~21.5 | 15.4 | ~1.47 | 0.63 | 0.8 | – |
| CC(C)NCC(O)COc1ccccc1/C=C/c1cc(Cl)no1 (stereo not given) | 0.0464 | – | 7.6 | > 21.5 | 3 | – | – | – | 0.68 |
| COCc1cc(/C=C/c2ccccc2OCC(O)CNC2CC2)on1 (stereo not given) | ~0.01 | ~4.8 | ~5.2 | ~10 | ~14 | ~1 | 0.73 | 0.6 | – |
| CCc1cc(/C=C/c2ccccc2OCC(O)CNC(C)C)on1.Cl (stereo not given) | ~0.0215 | 5.1 | 12.7 | 9.38 | ~6.5 | 0.41 | – | – | – |
| Cc1cc(/C=C/c2ccccc2OCC(O)CNC(C)(C)C)on1.Cl (stereo not given) | 0.0088 | 3.3 | 13 | 14.5 | 15.9 | 0.4 | 0.12 | 3.9 | – |
| Cc1cc(C=Cc2ccccc2OCC(O)CNC(C)(C)C)no1.Cl (stereo not given) | 0.013 | ~2.2 | ~2.4 | ~21.5 | 10.8 | ~2.15 | – | – | – |
| CCc1cc(/C=C/c2ccccc2OCC(O)CNC(C)(C)C)on1.Cl (stereo not given) | ~0.0215 | – | 5.6 | > 21.5 | ~6.5 | 0.93 | – | – | – |
| COCc1cc(/C=C/c2ccccc2OCC(O)CNC(C)C)on1.Cl (stereo not given) | 0.0064 | 2.6 | ~5.2 | 18.2 | 21.9 | ~1 | 0.61 | 0.8 | – |
| COCc1cc(/C=C/c2ccccc2OCC(O)CNC(C)(C)C)on1.Cl (stereo not given) | 0.0074 | ~2.2 | ~6.5 | ~21.5 | 18.9 | ~0.8 | 0.21 | 2.2 | – |
| C#CC(C)(C)NCC(O)COc1ccccc1/C=C/c1cc(C)no1.Cl (stereo not given) | ~0.0681 | ~1 | 4.2 | ~46.4 | ~2.1 | ~1.25 | – | – | – |
| Cc1cc(/C=C/c2ccccc2OCC(O)CNC(C)C)no1.Cl (stereo not given) | 0.0034 | 1 | ~2.4 | ~46.4 | 41.2 | ~2.15 | – | – | – |
| CC(C)(C)NCC(O)COc1ccccc1/C=C/c1cc(C(C)(C)C)no1.Cl (stereo not given) | ~0.0215 | – | – | > 46.4 | ~6.5 | > 1 | – | – | – |
| CC(CCc1ccccc1)NCC(O)c1ccc(O)c(C(N)=O)c1 (stereo not given) [LABETALOL] | 0.14 | 1 | 1 | 47.7 | 1 | 5.2 | 0.47 | 1 | – |
